VIM-2 inh – inhibitors of Pseudomonas aeruginosa VIM-2 metallo-beta-lactamase | purified VIM-2, nitrocefin hydrolysis, epi-absorbance fluorescence | inhibition, % at 5.6 µM | actives 0.89% (n = 290,000);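 active = inhibition above the mean of all tested compounds plus 3 SD, cutoff set per screening run, cut at about 7.5% in these data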;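 also: red hydrolysis product quenches plate fluorescence so inhibitors raise well fluorescence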
MEKK3 PB1 HTS – modulators (inhibitors or enhancers) of MEK5 binding to human MEKK3 PB1 domain. AID 1529. binding response (% of control), % at 10 µM. bead-based flow cytometry, Alexa488-MEK5 binding to MEKK3; actives lie on both sides; 0 = blocked by unlabeled MEK5, 100 = vehicle. Q99759. actives 1.4% (n = 290,000);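 active = binding response more than 3 SD above or below the average of its plate-row segment, actives on both sides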;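 also: Alexa488 bead fluorescence after subtracting the streptavidin-only scavenger bead signal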
IMP-1 inhibitor – inhibitors of Pseudomonas aeruginosa IMP-1 metallo-beta-lactamase. purified IMP-1, nitrocefin hydrolysis, epi-absorbance fluorescence. inhibition, % at 5.6 µM. actives 0.45% (n = 290,000);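 active = inhibition above the mean plus 3 SD of all compounds in the same screening run, cut at about 4.5% in these data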
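Test system: recombinant IMP-1 enzyme, purified / Medium: HEPES buffer pH 7.1 with ZnSO4 and Brij 35 / Doses: single dose, 5.6 µM / Times: 25 °C, 15 min preincubation, 25 min reaction / Detection: Epi-absorbance via hydrolysed-nitrocefin quenching of white-plate fluorescence, 480/530 nm, EDTA stop / Evaluation: percent inhibition from optical density relative to buffer-blank wells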
MEKK2 WT-MEK5 – raises or lowers MEK5 binding to wildtype human MEKK2 PB1 domain; bead flow cytometry, Alexa488-MEK5 binding to MEKK2 WT; actives lie on both sides; binding response (% of control), % at 10 µM; actives 1.1% (n = 290,000); in the data active = binding response below about 67% or above about 130%
MEKK2mut PB1 HTS – signal of MEK5 binding to mutant human MEKK2 PB1 domain. AID 1530. actives 0.35% (n = 290,000). bead flow cytometry, Alexa488-MEK5 binding to MEKK2 mutant. percent response, % at 10 µM; in the data active = percent response above about 24%, passing the limit was not always enough
MEKK2wt confirm – raises or lowers MEK5 binding to wildtype human MEKK2, retest | shares compounds with MEKK3 PB1 HTS | bead flow cytometry, Alexa488-MEK5 binding to MEKK2 WT; actives lie on both sides | binding response (% of control), % at 10 µM | actives 2.4% (n = 5,900) | AID 1892; in the data active = binding response below about 16% or above about 210%; inactive = in between
MEKK2mut confirm – signal of MEK5 binding to mutant human MEKK2, retest. percent response, % at 10 µM. bead flow cytometry, Alexa488-MEK5 binding to MEKK2 mutant. actives 2% (n = 5,900). shares compounds with MEKK3 PB1 HTS; in the data active = percent response mostly above about 71%, no sharp cut-off; inactive = mostly below about 38%;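 also: higher means compound restores mutant binding toward wildtype level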
MEKK3 confirm – MEKK3-MEK5 PB1 inhibition, single concentration confirmation; shares compounds with MEKK3 PB1 HTS; binding response (% of control), % at 10 µM; bead flow cytometry, Alexa488-MEK5 binding to MEKK3; stronger effect = lower value; actives 1.8% (n = 5,900);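 active = binding response below 72% of control, or above a set upper limit, though filed actives all read lower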
VIM-2 inh confirm – VIM-2 inhibition, confirmation assay. shares compounds with IMP-1 inhibitor. purified VIM-2 enzyme, nitrocefin absorbance. inhibition, % at 5.6 µM. actives 73% (n = 200). AID 1860; in the data active = inhibition above about 8%
TEM-1 counter – blocks E. coli TEM-1 beta-lactamase, VIM-2 IMP-1 counter-screen; inhibition, % at 5.6 µM; nitrocefin absorbance inhibition; shares compounds with IMP-1 inhibitor; actives 50% (n = 200); in the data active = inhibition above about 0.66%
Target sequence (P62593 whole entry, looked up): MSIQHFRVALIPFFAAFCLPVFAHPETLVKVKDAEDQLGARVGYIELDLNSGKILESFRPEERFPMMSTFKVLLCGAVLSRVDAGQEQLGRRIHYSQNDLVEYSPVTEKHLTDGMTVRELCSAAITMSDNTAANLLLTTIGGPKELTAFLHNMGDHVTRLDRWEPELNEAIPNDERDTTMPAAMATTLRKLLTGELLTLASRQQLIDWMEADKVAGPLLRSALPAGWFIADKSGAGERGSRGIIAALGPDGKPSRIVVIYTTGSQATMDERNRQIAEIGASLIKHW
IMP-1 inh conf – confirmation of P. aeruginosa IMP-1 metallo-beta-lactamase inhibitors; shares compounds with IMP-1 inhibitor; purified IMP-1 enzyme, absorbance substrate hydrolysis; inhibition, % at 5.6 µM; actives 60% (n = 200); in the data active = inhibition above about 4.9%
Numbers stand for hits; i = inactive; nt = not tested or not shown; [ ] = remark or other dose. In the library only some 3.4% were active in any assay of this set; here they are far more common.

SMILES	VIM-2 inh	MEKK3 PB1 HTS	IMP-1 inhibitor	MEKK2 WT-MEK5	MEKK2mut PB1 HTS	VIM-2 inh confirm	TEM-1 counter	IMP-1 inh conf	others
CCOC(=O)c1cc(NC(=O)c2ccco2)ccc1N1CCOCC1	i	27[inhibitor]	i	35[inhibitor]	i	nt	nt	nt	MEKK2wt confirm=i;MEKK2mut confirm=i;MEKK3 confirm=i
O=C(N/N=C/c1ccc2ncccc2c1)c1cc(-c2cccs2)nc2ccccc12	i	35.0[inhibitor]	i	30.0[inhibitor]	i	nt	nt	nt	MEKK2wt confirm=i;MEKK2mut confirm=i;MEKK3 confirm=i
Cn1c(=O)c(NCCc2ccccc2)c2c3c(cccc31)C(=O)c1ccccc1-2	37	i	36	62[inhibitor]	i	28	64	24	MEKK2wt confirm=i;MEKK2mut confirm=i;MEKK3 confirm=i
CCC(NC(=O)C1CCC1)c1ccccc1 (configuration not stated)	i	i	i	i	i	nt	nt	nt
CCOc1cccc2sc(N(CCN(CC)CC)C(=O)c3ccc(S(=O)(=O)N4CCCCC4)cc3)nc12	i	i	i	i	i	nt	nt	nt
CCN(CC)c1ccc2cc(C=O)c(=O)oc2c1	15	i	15	i	i	16	15	12
N#C/C(=C/c1ccc(O)c([N+](=O)[O-])c1)C(=O)Nc1ccccc1	i	i	i	i	i	nt	nt	nt
O=C(O)Cn1cc(C(=S)N2CCCCC2)c2ccccc21	9.2	i	5.0	i	i	i	i	i
Cc1cc(C(=O)NCCN2CCN(c3cccc(Cl)c3)CC2)n(-c2ccccc2)n1	i	i	i	i	i	nt	nt	nt
COc1cc(/C=C2\CCCc3c2nc2ccccc2c3C(=O)O)cc(OC)c1O	i	i	i	i	i	nt	nt	nt
COc1ccc2nc(C)cc(Nc3ccc(C)cc3)c2c1	i	i	i	i	i	nt	nt	nt
CCCCNc1c2c3c(cccc3n(C)c1=O)C(=O)c1ccccc1-2	23	i	28	41[inhibitor]	i	34	53	28	MEKK2wt confirm=i;MEKK2mut confirm=i;MEKK3 confirm=i
Cc1ccc(/C=C/c2nc3ccccc3c(=O)[nH]2)cc1	i	i	i	i	i	nt	nt	nt
CCNc1ccc(Br)cc(C(=O)/C=C/c2c(Cl)cccc2Cl)c1=O	8.3	i	6.0	47[inhibitor]	i	i	i	i	MEKK2wt confirm=i;MEKK2mut confirm=i;MEKK3 confirm=i
Cn1c(SCC(=O)N2CCOCC2)nc2cccnc21	i	i	i	i	i	nt	nt	nt
CCNc1c2c3c(cccc3n(C)c1=O)C(=O)c1ccccc1-2	22	i	23	i	i	60	69	41
COc1ccc(C(CNC(=O)c2ccc(NS(=O)(=O)c3ccc(F)cc3)cc2)N2CCOCC2)cc1 (configuration not stated)	i	i	i	i	i	nt	nt	nt
FC(F)(F)c1nc(-c2cccs2)ncc1-c1nnnn1-c1ccc(Cl)cc1	i	i	i	i	i	nt	nt	nt
Cc1cc(N2CCOCC2)n2ncc(-c3ccccc3Cl)c2n1	i	i	i	i	i	nt	nt	nt
CCOc1ccc(Nc2nc(NCCN3CCOCC3)nc(OC)n2)cc1	42	i	38	i	i	i	i	i
CCOC(=O)N1CCN(Cc2nc3ccc([N+](=O)[O-])cc3c(=O)n2-c2ccccc2F)CC1	i	i	i	i	i	nt	nt	nt
Cc1[nH]n(-c2ccc([N+](=O)[O-])cc2)c(=O)c1C=NCCc1c(C)[nH]c2ccccc12	i	133	i	i	i	nt	nt	nt	MEKK2wt confirm=i;MEKK2mut confirm=i;MEKK3 confirm=i
CCN(CC)CCN(C(=O)c1ccc2ccccc2c1)c1nc2ccc(F)cc2s1	i	i	i	i	i	nt	nt	nt
Cc1ccc(S(=O)(=O)NCC(C)NS(=O)(=O)c2ccc(C)cc2)cc1 (configuration not stated)	i	i	i	i	i	nt	nt	nt
CN(CC(=O)Nc1cccc(F)c1)C(=O)C1CC(=O)N(Cc2ccccc2)C1 (configuration not stated)	i	i	i	i	i	nt	nt	nt
SMILES	VIM-2 inh	MEKK3 PB1 HTS	IMP-1 inhibitor	MEKK2 WT-MEK5	MEKK2mut PB1 HTS	VIM-2 inh confirm	TEM-1 counter	IMP-1 inh conf	others
Cc1ccc(OCC(=O)Nc2sc3c(c2C#N)CC(C)(C)NC3(C)C)cc1	i	i	i	i	i	nt	nt	nt
O=[N+]([O-])c1ccc2sc(SCc3nc4ccccn4c3Br)nc2c1	i	138.0	i	i	i	nt	nt	nt	MEKK2wt confirm=i;MEKK2mut confirm=i;MEKK3 confirm=i
COc1ccc(-c2[nH]ncc2CN2CCCCCCC2)c(OC)c1	i	i	i	223	98	nt	nt	nt	MEKK2wt confirm=214;MEKK2mut confirm=79;MEKK3 confirm=i
O=C(COC(=O)C1(c2cccc(F)c2)CCCC1)NCc1ccc2c(c1)OCO2	i	132	i	i	i	nt	nt	nt	MEKK2wt confirm=i;MEKK2mut confirm=i;MEKK3 confirm=i
CC(C(=O)NCc1ccccc1)N1C(=O)c2ccccc2C1=O (configuration not stated)	i	i	i	i	i	nt	nt	nt
COC(=O)c1c(NC(=S)Nc2cc(OC)c(Cl)cc2OC)sc2c1CCCCC2	i	i	i	i	i	nt	nt	nt
CCOc1ccc(/C=C2\CCCc3c2nc2ccccc2c3C(=O)O)cc1OC	38	i	29	i	i	37	56	28
COc1ccccc1N1N=C(c2ccc([N+](=O)[O-])cc2)CC1c1ccccc1 (configuration not stated)	31	i	35	i	i	18	27	16
COc1ccc(NC(=O)CCCn2c(=O)c3sccc3n(Cc3cccc(C)c3)c2=O)cc1	i	i	i	i	i	nt	nt	nt
Cn1c(=O)c(NCCO)c2c3c(cccc31)C(=O)c1ccccc1-2	90	i	96	i	i	108	158	95
COc1ccc2c3c(cccc13)C(=O)CC2	17	i	16	i	i	i	1.7	i
Cc1ccc(Nc2c(-c3ccccc3O)nc3cnccn23)cc1	i	i	i	i	i	nt	nt	nt
CN(C)c1ccc(/C=N/NC(=O)CN2CCN(c3ccc(F)cc3)CC2)cc1	i	i	i	i	i	nt	nt	nt
CC(C)C(OC(=O)c1ccco1)C(=O)NC1CCCC1 (configuration not stated)	i	i	i	i	i	nt	nt	nt
CCN(CC)c1ccc(/C=C2\C(=N)N3N=C(CC(=O)N4CCOCC4)SC3=NC2=O)cc1	11	i	6.4	i	i	9.3	i	i
O=C(c1noc2c1CCCC2)N1CCCCC1	i	i	i	i	i	nt	nt	nt
COc1ccc(/C=C2\CCCc3c2nc2ccccc2c3C(=O)O)cc1OC	16	i	17	i	i	23	39	19
O/C=c1\ccc2cccc3nc(C(F)(F)F)nc1c23	21	i	6.8	i	i	33	5.0	11
Cc1ccc(NC(=S)NCC2CCCO2)cc1 (configuration not stated)	i	i	i	i	i	nt	nt	nt

Source: PubChem (several laboratories)
